From ChEMBL document CHEMBL4350961, “Discovery of Pyrrolo[3,2- d]pyrimidin-4-one Derivatives as a New Class of Potent and Cell-Active Inhibitors of P300/CBP-Associated Factor Bromodomain” (J Med Chem, 2019)
Activity calls are given as the source filed them.

Tests used:
[1] = target: Bromodomain-containing protein 3 (Homo sapiens) (UniProt Q15059); test: Binding affinity to human partial length BRD3 bromodomain 2 (G306 to P416 residues) expressed in bacterial expression system at 1 uM by BROMOscan assay
How it was run: (§1)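 BROMOscan bromodomain cross-screen run by an outside service, compound at 1 µM against 32 recombinant bromodomains. Binding given as percent of control.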

[2] = target: Transcription intermediary factor 1-alpha (Homo sapiens) (UniProt O15164); test: Binding affinity to human partial length TRIM24 (P790 to P977 residues) expressed in bacterial expression system at 1 uM by BROMOscan assay; how it was run: as §1
[3] = target: Calcium/calmodulin-dependent protein kinase type II subunit alpha (Homo sapiens) (UniProt Q9UQM7); test: Inhibition of recombinant full-length human CaMK2alpha at 10 uM using calmodulin as substrate measured after 40 mins in presence of [gamma33P]ATP by scintillation counting method
[4] = test system: Serine/threonine-protein kinase Chk2 (Homo sapiens), O96017 [R145W]; test: Inhibition of recombinant human CHK2 R145W mutant (5 to end residues) at 10 uM using KKKVSRSGLYRSPSMPENLNRPR as substrate measured after 40 mins in presence of [gamma33P]ATP by scintillation counting method
[5] = test system: Mast/stem cell growth factor receptor Kit (Homo sapiens), P10721 [V560G]; test: Inhibition of recombinant human c-Kit V560G mutant (544 to end residues) at 10 uM using GGMEDIYFEFMGGKKK as substrate measured after 40 mins in presence of [gamma33P]ATP by scintillation counting method
[6] = target: Serine/threonine-protein kinase 17B (Homo sapiens) (UniProt O94768); test: Inhibition of recombinant full-length human DRAK2 at 10 uM using KKRPQRRYSNVF as substrate measured after 120 mins in presence of [gamma33P]ATP by scintillation counting method
[7] = target: Dual specificity tyrosine-phosphorylation-regulated kinase 1A (Homo sapiens) (UniProt Q13627); test: Inhibition of recombinant full-length human DYRK1A at 10 uM using RRRFRPASPLRGPPK as substrate measured after 40 mins in presence of [gamma33P]ATP by scintillation counting method
[8] = target: Dual specificity tyrosine-phosphorylation-regulated kinase 2 (Homo sapiens) (UniProt Q92630); test: Inhibition of recombinant full-length human DYRK2 at 10 uM using casein as substrate measured after 40 mins in presence of [gamma33P]ATP by scintillation counting method
[9] = target: Tyrosine-protein kinase Fes/Fps (Homo sapiens) (UniProt P07332); test: Inhibition of recombinant human FES (2 to end residues) at 10 uM using poly(Glu, Tyr) 4:1 as substrate measured after 40 mins in presence of [gamma33P]ATP by scintillation counting method
[10] = target: Rhodopsin kinase GRK7 (Homo sapiens) (UniProt Q8WTQ7); test: Inhibition of recombinant full-length human GRK7 at 10 uM using casein as substrate measured after 40 mins in presence of [gamma33P]ATP by scintillation counting method
[11] = target: Homeodomain-interacting protein kinase 1 (Homo sapiens) (UniProt Q86Z02); test: Inhibition of recombinant human activated HIPK1 (158 to 555 residues) at 10 uM using myelin basic protein as substrate measured after 40 mins in presence of [gamma33P]ATP by scintillation counting method
[12] = target: Insulin receptor (Homo sapiens) (UniProt P06213); test: Inhibition of recombinant human activated IR (1005 to 1310 residues) at 10 uM using KKKSPGEYVNIEFG as substrate measured after 40 mins in presence of [gamma33P]ATP by scintillation counting method
[13] = species: Homo sapiens; test: Inhibition of recombinant human Mer H628Q/R794A mutant (557 to 882 residues) at 10 uM using GGMEDIYFEFMGGKKK as substrate measured after 40 mins in presence of [gamma33P]ATP by scintillation counting method
[14] = target: Serine/threonine-protein kinase 3 (Homo sapiens) (UniProt Q13188); test: Inhibition of recombinant full-length human MST2 (2 to end residues) at 10 uM using myelin basic protein as substrate measured after 40 mins in presence of [gamma33P]ATP by scintillation counting method
[15] = target: Serine/threonine-protein kinase NIM1 (Homo sapiens) (UniProt Q8IY84); test: Inhibition of recombinant full-length human NIM1 at 10 uM using KKKVSRSGLYRSPSMPENLNRPR as substrate measured after 40 mins in presence of [gamma33P]ATP by scintillation counting method
[16] = target: Protein kinase C beta type (Homo sapiens) (UniProt P05771); test: Inhibition of recombinant human PKCbeta2 (2 to end residues) at 10 uM using histone H1 as substrate measured after 40 mins in presence of [gamma33P]ATP by scintillation counting method
[17] = test system: Protein kinase C eta type (Homo sapiens), P24723 [UNDEFINED MUTATION]; test: Inhibition of recombinant human PKCeta V108L/G109R/L392Q mutant (2 to end residues) at 10 uM using ERMRPRKRQGSVRRRV as substrate measured after 40 mins in presence of [gamma33P]ATP by scintillation counting method
[18] = target: Serine/threonine-protein kinase D2 (Homo sapiens) (UniProt Q9BZL6); test: Inhibition of recombinant full-length human PKD2 at 10 uM using KKLNRTLSVA as substrate measured after 40 mins in presence of [gamma33P]ATP by scintillation counting method
[19] = target: Ribosomal protein S6 kinase alpha-6 (Homo sapiens) (UniProt Q9UK32); test: Inhibition of recombinant full-length human Rsk4 at 10 uM using LRRASLG as substrate measured after 40 mins in presence of [gamma33P]ATP by scintillation counting method
[20] = test system: Serine/threonine-protein kinase Sgk2 (Homo sapiens), Q9HBY8 [S416D]; test: Inhibition of recombinant human SGK2 S416D mutant (54 to end residues) at 10 uM using GRPRTSSFAEGKK as substrate measured after 40 mins in presence of [gamma33P]ATP by scintillation counting method
[21] = target: Transcription initiation factor TFIID subunit 1-like (Homo sapiens) (UniProt Q8IZX4); test: Inhibition of human TAF1L (1428 to end residues) using RRRFRPASPLRGPPK as substrate measured after 120 mins in presence of [gamma33P]ATP by scintillation counting method
[22] = target: Wee1-like protein kinase 2 (Homo sapiens) (UniProt P0C1S8); test: Inhibition of recombinant full-length human WEE1b at 10 uM using LSNLYHQGKFLQTFCGSPLYRRR as substrate measured after 120 mins in presence of [gamma33P]ATP by scintillation counting method
[23] = target: Serine/threonine-protein kinase 33 (Homo sapiens) (UniProt Q9BYT3); test: Inhibition of recombinant full-length human STK33 at 10 uM using myelin basic protein as substrate measured after 40 mins in presence of [gamma33P]ATP by scintillation counting method

Chain of Mast/stem cell growth factor receptor Kit (Homo sapiens), P10721 [V560G] (P10721 whole entry V560G): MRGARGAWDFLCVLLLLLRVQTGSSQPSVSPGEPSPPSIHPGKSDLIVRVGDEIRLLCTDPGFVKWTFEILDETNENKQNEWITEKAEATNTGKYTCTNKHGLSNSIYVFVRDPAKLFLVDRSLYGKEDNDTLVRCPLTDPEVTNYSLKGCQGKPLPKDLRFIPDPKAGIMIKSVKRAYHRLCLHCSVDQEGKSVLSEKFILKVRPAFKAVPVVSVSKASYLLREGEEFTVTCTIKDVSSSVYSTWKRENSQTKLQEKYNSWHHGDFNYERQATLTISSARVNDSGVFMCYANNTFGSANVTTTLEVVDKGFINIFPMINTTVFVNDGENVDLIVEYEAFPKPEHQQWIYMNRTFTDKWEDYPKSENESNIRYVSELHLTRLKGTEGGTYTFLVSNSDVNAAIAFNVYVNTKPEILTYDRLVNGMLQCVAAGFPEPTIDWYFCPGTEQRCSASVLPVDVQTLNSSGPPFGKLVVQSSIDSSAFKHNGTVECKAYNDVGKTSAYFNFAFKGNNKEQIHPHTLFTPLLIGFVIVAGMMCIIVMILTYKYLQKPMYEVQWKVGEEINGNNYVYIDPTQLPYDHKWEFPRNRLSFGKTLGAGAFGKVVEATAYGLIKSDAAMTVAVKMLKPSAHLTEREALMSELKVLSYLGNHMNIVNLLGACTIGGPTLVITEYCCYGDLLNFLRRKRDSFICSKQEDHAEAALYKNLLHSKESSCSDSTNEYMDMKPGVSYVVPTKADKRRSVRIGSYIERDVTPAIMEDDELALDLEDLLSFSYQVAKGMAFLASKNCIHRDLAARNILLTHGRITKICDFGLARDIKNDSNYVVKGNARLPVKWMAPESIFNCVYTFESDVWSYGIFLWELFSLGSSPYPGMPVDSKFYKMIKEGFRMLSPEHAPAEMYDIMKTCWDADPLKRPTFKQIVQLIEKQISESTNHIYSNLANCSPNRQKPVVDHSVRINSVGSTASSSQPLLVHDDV
Chain of Ribosomal protein S6 kinase alpha-6 (Homo sapiens) (Q9UK32 whole entry): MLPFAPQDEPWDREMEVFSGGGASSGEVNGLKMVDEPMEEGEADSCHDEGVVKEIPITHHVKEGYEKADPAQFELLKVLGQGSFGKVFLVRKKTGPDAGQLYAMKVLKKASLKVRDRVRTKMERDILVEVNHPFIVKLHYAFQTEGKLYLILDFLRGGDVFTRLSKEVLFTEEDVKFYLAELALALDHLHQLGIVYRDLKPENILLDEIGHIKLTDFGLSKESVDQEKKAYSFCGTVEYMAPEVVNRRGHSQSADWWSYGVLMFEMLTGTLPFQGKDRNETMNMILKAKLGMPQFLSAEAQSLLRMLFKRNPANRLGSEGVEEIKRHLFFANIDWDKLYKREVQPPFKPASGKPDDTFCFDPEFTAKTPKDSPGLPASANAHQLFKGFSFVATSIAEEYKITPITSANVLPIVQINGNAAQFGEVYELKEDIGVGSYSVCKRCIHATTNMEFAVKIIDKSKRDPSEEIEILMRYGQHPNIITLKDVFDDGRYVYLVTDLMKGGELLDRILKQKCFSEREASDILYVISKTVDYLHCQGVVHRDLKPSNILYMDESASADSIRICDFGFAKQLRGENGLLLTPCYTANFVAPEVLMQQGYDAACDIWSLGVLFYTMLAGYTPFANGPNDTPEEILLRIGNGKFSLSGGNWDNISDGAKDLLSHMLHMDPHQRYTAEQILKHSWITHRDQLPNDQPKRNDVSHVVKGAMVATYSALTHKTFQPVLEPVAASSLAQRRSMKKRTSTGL
Chain of Protein kinase C eta type (Homo sapiens), P24723 [UNDEFINED MUTATION] (P24723 whole entry, looked up, stated change not applied): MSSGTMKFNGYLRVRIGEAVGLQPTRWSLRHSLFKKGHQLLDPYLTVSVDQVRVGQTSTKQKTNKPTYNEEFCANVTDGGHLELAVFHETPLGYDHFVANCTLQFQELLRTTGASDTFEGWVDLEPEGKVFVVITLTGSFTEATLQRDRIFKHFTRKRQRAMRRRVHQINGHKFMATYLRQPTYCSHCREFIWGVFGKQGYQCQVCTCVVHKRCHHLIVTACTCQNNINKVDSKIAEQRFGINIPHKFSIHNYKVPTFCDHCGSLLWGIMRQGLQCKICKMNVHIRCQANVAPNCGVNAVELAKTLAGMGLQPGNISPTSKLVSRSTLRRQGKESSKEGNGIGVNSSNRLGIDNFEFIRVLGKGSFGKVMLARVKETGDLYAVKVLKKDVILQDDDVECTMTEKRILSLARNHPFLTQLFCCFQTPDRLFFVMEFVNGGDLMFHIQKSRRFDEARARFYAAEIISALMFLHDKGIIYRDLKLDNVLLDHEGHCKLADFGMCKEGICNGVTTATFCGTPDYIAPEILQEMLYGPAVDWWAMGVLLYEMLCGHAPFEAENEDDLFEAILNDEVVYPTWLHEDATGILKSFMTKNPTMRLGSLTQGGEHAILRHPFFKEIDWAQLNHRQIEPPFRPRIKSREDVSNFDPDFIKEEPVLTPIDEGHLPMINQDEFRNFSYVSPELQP
Chain of Rhodopsin kinase GRK7 (Homo sapiens) (Q8WTQ7 whole entry, the tested form may be a part): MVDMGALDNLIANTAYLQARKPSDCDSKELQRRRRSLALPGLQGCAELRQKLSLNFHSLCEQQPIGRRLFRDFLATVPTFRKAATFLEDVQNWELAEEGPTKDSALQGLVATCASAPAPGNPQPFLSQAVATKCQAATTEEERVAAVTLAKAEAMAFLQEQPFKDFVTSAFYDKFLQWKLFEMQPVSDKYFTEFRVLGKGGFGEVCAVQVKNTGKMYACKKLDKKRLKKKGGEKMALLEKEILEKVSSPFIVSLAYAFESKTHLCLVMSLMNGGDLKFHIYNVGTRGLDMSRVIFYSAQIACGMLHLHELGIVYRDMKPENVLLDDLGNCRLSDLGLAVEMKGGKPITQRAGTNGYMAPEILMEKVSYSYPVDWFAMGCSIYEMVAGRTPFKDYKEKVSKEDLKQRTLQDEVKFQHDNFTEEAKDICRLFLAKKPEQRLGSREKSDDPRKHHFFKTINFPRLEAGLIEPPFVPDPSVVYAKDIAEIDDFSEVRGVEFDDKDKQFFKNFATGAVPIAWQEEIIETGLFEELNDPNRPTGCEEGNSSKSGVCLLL
Chain of Tyrosine-protein kinase Fes/Fps (Homo sapiens) (P07332 whole entry): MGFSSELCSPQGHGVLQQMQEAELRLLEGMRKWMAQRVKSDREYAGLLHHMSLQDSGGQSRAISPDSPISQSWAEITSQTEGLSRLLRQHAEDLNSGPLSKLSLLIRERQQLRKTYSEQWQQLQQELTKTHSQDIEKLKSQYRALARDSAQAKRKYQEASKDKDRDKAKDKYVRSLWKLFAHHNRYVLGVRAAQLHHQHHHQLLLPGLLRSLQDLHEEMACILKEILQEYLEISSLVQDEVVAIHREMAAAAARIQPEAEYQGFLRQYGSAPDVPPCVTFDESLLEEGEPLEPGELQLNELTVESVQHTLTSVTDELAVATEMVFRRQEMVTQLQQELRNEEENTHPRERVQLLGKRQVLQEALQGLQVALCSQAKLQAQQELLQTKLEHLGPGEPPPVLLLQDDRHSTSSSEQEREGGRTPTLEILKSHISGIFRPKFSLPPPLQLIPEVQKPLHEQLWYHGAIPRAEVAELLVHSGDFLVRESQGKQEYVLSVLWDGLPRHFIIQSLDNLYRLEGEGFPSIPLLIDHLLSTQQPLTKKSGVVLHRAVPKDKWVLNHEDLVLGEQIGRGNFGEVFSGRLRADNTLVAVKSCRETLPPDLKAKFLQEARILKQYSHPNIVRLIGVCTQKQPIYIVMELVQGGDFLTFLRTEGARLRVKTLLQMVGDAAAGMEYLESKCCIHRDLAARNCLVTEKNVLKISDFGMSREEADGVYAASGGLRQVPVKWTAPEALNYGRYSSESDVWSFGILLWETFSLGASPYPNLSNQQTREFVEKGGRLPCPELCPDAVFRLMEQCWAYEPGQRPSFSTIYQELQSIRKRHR
Chain of Transcription intermediary factor 1-alpha (Homo sapiens) (O15164 whole entry, the tested form may be a part): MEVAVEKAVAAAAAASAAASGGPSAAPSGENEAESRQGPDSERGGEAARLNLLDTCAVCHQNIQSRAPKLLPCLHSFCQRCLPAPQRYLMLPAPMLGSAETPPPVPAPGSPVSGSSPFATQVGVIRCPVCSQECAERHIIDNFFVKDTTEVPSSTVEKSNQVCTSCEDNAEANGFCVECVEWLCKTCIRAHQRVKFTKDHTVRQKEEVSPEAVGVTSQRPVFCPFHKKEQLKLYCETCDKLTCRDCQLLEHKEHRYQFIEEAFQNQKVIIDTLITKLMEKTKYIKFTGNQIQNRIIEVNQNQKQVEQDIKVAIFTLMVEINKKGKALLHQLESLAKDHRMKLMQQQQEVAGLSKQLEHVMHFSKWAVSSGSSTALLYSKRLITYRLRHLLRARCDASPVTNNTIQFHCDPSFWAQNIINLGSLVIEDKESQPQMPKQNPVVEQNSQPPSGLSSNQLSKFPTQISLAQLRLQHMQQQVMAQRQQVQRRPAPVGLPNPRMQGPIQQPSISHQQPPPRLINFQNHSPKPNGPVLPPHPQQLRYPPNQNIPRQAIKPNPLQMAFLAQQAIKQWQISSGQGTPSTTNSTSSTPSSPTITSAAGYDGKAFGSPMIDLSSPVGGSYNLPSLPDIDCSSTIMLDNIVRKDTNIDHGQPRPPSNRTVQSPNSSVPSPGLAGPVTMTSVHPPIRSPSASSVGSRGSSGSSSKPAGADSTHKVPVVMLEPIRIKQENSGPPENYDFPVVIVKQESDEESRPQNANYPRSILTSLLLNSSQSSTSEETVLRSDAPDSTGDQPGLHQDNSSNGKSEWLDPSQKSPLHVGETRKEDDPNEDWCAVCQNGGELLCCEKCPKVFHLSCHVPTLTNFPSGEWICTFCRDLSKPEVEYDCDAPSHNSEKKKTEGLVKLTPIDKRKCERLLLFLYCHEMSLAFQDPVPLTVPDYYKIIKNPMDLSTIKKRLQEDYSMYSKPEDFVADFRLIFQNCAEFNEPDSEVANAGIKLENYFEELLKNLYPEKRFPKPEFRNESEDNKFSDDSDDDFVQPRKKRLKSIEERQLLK

CN1C[C@H](Nc2nc3cc[nH]c3c(=O)n2C)C[C@H](c2ccc3c(c2)OCCO3)C1
inactive: Activity [1] | Activity [2] | inhibition [3] | inhibition [4] | inhibition [5] | inhibition [6] | inhibition [7] | inhibition [8] | inhibition [9] | inhibition [10] | inhibition [11] | inhibition [12] | inhibition [13] | inhibition [14] | inhibition [15] | inhibition [16] | inhibition [17] | inhibition [18] | inhibition [19] | inhibition [20] | inhibition [21] | inhibition [22] | inhibition [23]
